Screening data deposited in PubChem by The Scripps Research Institute Molecular Screening Center.
Only some compounds are listed: those with a hit (about 3% of all), similar ones and a draw of the others.
S1P1 ag-PAM: activates or potentiates agonism at human S1P1 receptor; S1P1 CRE-bla cells, forskolin, beta-lactamase FRET, potentiator mode; S1P1 agonist co-added at EC20, 2 nM; 100% = saturating reference agonist, 0% = basal; activation, % at 9.5 µM; hit rate 0.57% among 56,000; AID 449;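 active = activation above a cutoff set at the mean activation of all tested compounds plus 3 SD, cut at about 54% in these data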;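 note: forskolin at 4 µM as EC80 and the EC20 agonist is SEW2871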
5HT1E ag: agonists of human 5-HT1E serotonin receptor. P28566. CHO 5-HT1E Ga15 NFAT-bla reporter, FRET; 0% DMSO wells, 100% control agonist wells. activation, % at 6 µM. hit rate 0.69% among 65,000;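 active = activation above a set limit, the screen-wide mean activation plus 3 SD, cut at about 8.5% in these data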
Target sequence (P28566 whole entry, looked up): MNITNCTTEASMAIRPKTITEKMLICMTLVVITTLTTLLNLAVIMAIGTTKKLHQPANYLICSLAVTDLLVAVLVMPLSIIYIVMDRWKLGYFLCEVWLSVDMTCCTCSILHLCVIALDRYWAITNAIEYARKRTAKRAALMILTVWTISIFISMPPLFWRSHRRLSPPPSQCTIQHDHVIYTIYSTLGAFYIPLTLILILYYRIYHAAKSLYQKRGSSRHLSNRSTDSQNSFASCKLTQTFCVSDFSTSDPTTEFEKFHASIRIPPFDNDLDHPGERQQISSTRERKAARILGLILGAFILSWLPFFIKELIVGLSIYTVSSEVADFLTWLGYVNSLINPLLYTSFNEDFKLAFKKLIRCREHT
5HT1a ag: activates the human 5-HT1a serotonin receptor. activation, % at 10 µM. CHO 5-HT1a Ga15 NFAT-bla reporter, FRET ratio; 0% basal, 100% maximal reference agonist. AID 567. hit rate 0.56% among 65,000;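 active = activation above the screen-wide mean activation plus 3 SD, cut at about 19% in these data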
S1P3 agonist: S1P3 (human) receptor agonism. S1P3 NFAT-BLA reporter cells, FRET ratio; relative to 1 µM S1P, basal subtracted. Q99500. hit rate 0.1% among 60,000. activation, % at 4.5 µM. AID 373;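 active = activation above the screen-wide mean plus 3 SD, cut at about 4.5% in these data, passing the limit was not always enough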
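Benchmarks: high control 1 µM S1P / System: stable CHO line with human S1P3, Gα16, NFAT-BLA reporter / Dosing: single compound concentration, 4.5 µM final / Timing: 4 h compound at 37 °C, 2 h substrate at RT / Measured by: FRET β-lactamase substrate fluorescence, excitation 405 nm, 460/535 nm emission ratio, background-subtracted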
5HT1E antag: antagonists of human 5-HT1E serotonin receptor. P28566. CHO 5-HT1E Ga15 NFAT-bla reporter, FRET, antagonist. inhibition, % at 6 µM. hit rate 0.99% among 65,000. AID 571;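 active = inhibition above a set limit, the mean inhibition across every tested compound plus 3 SD, cut at about 29% in these data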;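 note: signal is the 460 over 535 nm emission ratio of beta-lactamase substrate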
5HT1a antag: antagonists of human 5-HT1a serotonin receptor. P08908. CHO 5-HT1a Ga15 NFAT-bla reporter, antagonist mode. inhibition, % at 10 µM. hit rate 0.68% among 62,000. AID 612;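 active = inhibition above the mean of all tested compounds plus 3 SD, cut at about 43% in these data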;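 note: receptor stimulated by 5-CT agonist at 100 nM near EC80; beta-lactamase reporter measured by ratiometric fluorescence of a cleavable substrate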
Hits are given with their value.

How did CSC1=NCCN1C(=O)c1ccc2c(c1)OCO2 do in these assays?
S1P1 ag-PAM: inactive; 5HT1E ag: inactive; 5HT1a ag: inactive; S1P3 agonist: inactive; 5HT1E antag: inactive; 5HT1a antag: inactive

What do the screens show for `CCOC(=O)c1c(NC(=O)CSc2nnc(-c3ccccc3C)n2C)sc(C(C)=O)c1C`?
S1P1 ag-PAM: inactive; 5HT1E ag: inactive; 5HT1a ag: inactive; S1P3 agonist: inactive; 5HT1E antag: inactive; 5HT1a antag: inactive

What do the screens show for `CCOCCN1CCN(c2c(C)c(C)nc3cc(-c4cc(OC)cc(OC)c4)nn23)CC1`?
5HT1E ag: inactive; 5HT1a ag: inactive; 5HT1E antag: 40.0; 5HT1a antag: inactive

What do the screens show for `CCCSc1ccc2nc(NC(=O)OC)[nH]c2c1`?
S1P1 ag-PAM: inactive; 5HT1E ag: inactive; 5HT1a ag: inactive; S1P3 agonist: inactive; 5HT1E antag: 42

Results for CCOc1ccc(OCC)c(NC(=O)CN2CCN(c3cccc(C)c3C)CC2)c1 ?
5HT1E ag: 28; 5HT1a ag: inactive; 5HT1E antag: inactive; 5HT1a antag: inactive

Results for CCCn1c(Nc2nc3ccccc3n2C)nc2ccccc21 ?
S1P1 ag-PAM: inactive; 5HT1E ag: inactive; 5HT1a ag: inactive; S1P3 agonist: inactive; 5HT1E antag: 54; 5HT1a antag: 59

What do the screens show for `c1ccc(-c2nnc(N3CCOCC3)nc2-c2ccccc2)cc1`?
S1P1 ag-PAM: inactive; 5HT1E ag: inactive; 5HT1a ag: inactive; S1P3 agonist: 31; 5HT1E antag: inactive; 5HT1a antag: inactive

What do the screens show for `COc1ccc(S(=O)(=O)N(CC(=O)NCC2CCCO2)c2ccccc2)cc1OC` (stereo not drawn)?
S1P1 ag-PAM: inactive; 5HT1E ag: inactive; 5HT1a ag: inactive; S1P3 agonist: inactive; 5HT1E antag: inactive; 5HT1a antag: inactive

What do the screens show for `O=C(NC1CCCCC1)C(c1ccccc1F)N(Cc1ccco1)C(=O)Cn1nnc2ccccc21` (stereo not drawn)?
S1P1 ag-PAM: inactive; 5HT1E ag: inactive; 5HT1a ag: inactive; S1P3 agonist: inactive; 5HT1E antag: inactive; 5HT1a antag: 54.7

What do the screens show for `COc1ccc(CNc2nc3c(c(C(F)(F)F)n2)CCCCC3)cc1`?
5HT1E ag: inactive; 5HT1a ag: inactive; 5HT1E antag: inactive; 5HT1a antag: inactive

How did Cc1ncc(CO)c2cc(C(N)=O)c(=Nc3ccccc3)oc12 do in these assays?
S1P1 ag-PAM: inactive; 5HT1E ag: inactive; 5HT1a ag: inactive; S1P3 agonist: inactive; 5HT1E antag: inactive; 5HT1a antag: inactive

How did Cc1cccc(-n2c(SCC(=O)Nc3nnc(C)s3)nnc2-c2ccoc2C)c1 do in these assays?
S1P1 ag-PAM: inactive; 5HT1E ag: inactive; 5HT1a ag: inactive; S1P3 agonist: inactive; 5HT1E antag: inactive; 5HT1a antag: inactive

Results for Cn1c(-c2ccccc2)cnc1SCc1nc2ccccc2c(=O)[nH]1 ?
S1P1 ag-PAM: inactive; 5HT1E ag: 59; 5HT1a ag: inactive; S1P3 agonist: inactive; 5HT1E antag: inactive; 5HT1a antag: inactive

What do the screens show for `O=C(O)CCCC(=O)Nc1nc(-c2ccccc2)cs1`?
S1P1 ag-PAM: inactive; 5HT1E ag: 25.9; 5HT1a ag: inactive; S1P3 agonist: inactive; 5HT1E antag: inactive; 5HT1a antag: inactive

What do the screens show for `COC(=O)c1cccc(NC(=O)c2nn(C)c(=O)c3ccccc23)c1`?
S1P1 ag-PAM: inactive; 5HT1E ag: inactive; 5HT1a ag: inactive; S1P3 agonist: inactive; 5HT1E antag: inactive; 5HT1a antag: inactive

Results for CC1(C)C(C=C(Cl)Cl)C1C(=O)N1CCN(c2ccccc2)CC1 (stereo not drawn) ?
S1P1 ag-PAM: inactive; 5HT1E ag: inactive; 5HT1a ag: inactive; S1P3 agonist: inactive; 5HT1E antag: inactive; 5HT1a antag: inactive

Results for CCCn1c(SCC(=O)N2CCN(S(=O)(=O)c3ccc(Cl)cc3)CC2)n[nH]c1=O ?
S1P1 ag-PAM: inactive; 5HT1E ag: 9.0; 5HT1a ag: inactive; S1P3 agonist: inactive; 5HT1E antag: inactive; 5HT1a antag: inactive

How did COc1cc2c(cc1OC)C1Cc3ccc(OC)c(OC)c3CN1CC2 (stereo not drawn) do in these assays?
S1P1 ag-PAM: inactive; 5HT1E ag: inactive; 5HT1a ag: inactive; S1P3 agonist: inactive; 5HT1E antag: inactive; 5HT1a antag: 51.0

What do the screens show for `COc1ccc(OC)c(NC(=O)CSCc2cnn(-c3ccccc3)c2-n2cccc2)c1`?
S1P1 ag-PAM: inactive; 5HT1E ag: inactive; 5HT1a ag: inactive; S1P3 agonist: inactive; 5HT1E antag: inactive; 5HT1a antag: 57

What do the screens show for `COc1ccc(Cl)cc1C(=O)NCC(C)C`?
S1P1 ag-PAM: inactive; 5HT1E ag: inactive; 5HT1a ag: inactive; S1P3 agonist: inactive; 5HT1E antag: inactive; 5HT1a antag: inactive

How did CCCOC(=O)c1ccc(OCC(O)CN2CCN(C(=O)c3ccccc3)CC2)cc1 (stereo not drawn) do in these assays?
S1P1 ag-PAM: inactive; 5HT1E ag: 48; 5HT1a ag: inactive; S1P3 agonist: inactive; 5HT1E antag: inactive; 5HT1a antag: inactive

What do the screens show for `COc1ccccc1Nc1nc(N)nc(CSc2ncccn2)n1`?
S1P1 ag-PAM: inactive; 5HT1E ag: inactive; 5HT1a ag: inactive; S1P3 agonist: inactive; 5HT1E antag: inactive; 5HT1a antag: inactive

How did COc1cccc(NC(=O)CSc2nnc(-c3cccc(OC(C)C)c3)n2N)c1 do in these assays?
S1P1 ag-PAM: inactive; 5HT1E ag: inactive; 5HT1a ag: inactive; S1P3 agonist: inactive; 5HT1E antag: inactive; 5HT1a antag: inactive

How did Cc1ccc(C(=O)N2CCCC(c3nc4c(nnn4Cc4ccccc4)c(=O)[nH]3)C2)cc1 (stereo not drawn) do in these assays?
S1P1 ag-PAM: inactive; 5HT1E ag: inactive; 5HT1a ag: 21; S1P3 agonist: inactive; 5HT1E antag: inactive; 5HT1a antag: inactive

How did COc1ccc(OC)c(C2=Nn3c(nnc3-c3ccncc3)SC2)c1 do in these assays?
5HT1E ag: inactive; 5HT1a ag: inactive; 5HT1E antag: inactive; 5HT1a antag: inactive

How did COc1ccc(CCNc2ncnc3c2oc2ccccc23)cc1OC do in these assays?
S1P1 ag-PAM: 116; 5HT1E ag: inactive; 5HT1a ag: inactive; S1P3 agonist: inactive; 5HT1E antag: inactive; 5HT1a antag: inactive

What do the screens show for `CC1(C)CC(=O)C2=C(C1)N(c1cccc(O)c1)C1=C(C2)C(=O)CC(C)(C)C1`?
S1P1 ag-PAM: inactive; 5HT1E ag: inactive; 5HT1a ag: inactive; S1P3 agonist: inactive; 5HT1E antag: 30.0; 5HT1a antag: inactive

What do the screens show for `CCc1c(C)nc2cc(-c3ccc(OC)c(OC)c3)nn2c1N1CCCC1`?
5HT1E ag: inactive; 5HT1a ag: inactive; 5HT1E antag: 31; 5HT1a antag: inactive

What do the screens show for `Cc1cc(C)n(-c2nc3c(c(=O)[nH]c(=O)n3C)n2CC(O)COc2ccccc2C)n1` (stereo not drawn)?
S1P1 ag-PAM: inactive; 5HT1E ag: inactive; 5HT1a ag: inactive; S1P3 agonist: inactive; 5HT1E antag: inactive; 5HT1a antag: inactive
